Data taken from ChEMBL document CHEMBL3861962 (Eur J Med Chem, 2016).
One block for each molecule: values may come before it.

Experiments:
[1] = Drug metabolism in human liver microsomes assessed as formation of N-(6-ethoxy-5-(2-methoxyphenoxy)-2,2'-bipyrimidin-4-yl)-4-(1-hydroxy-2-methylpropan-2-yl)benzenesulfonamide at 5 uM in presence of NADPH after 30 mins by LC-MS/MS analysissss; type: ADME; details: 0.5 h
Summary of the method: (§1)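 Pooled human liver microsomes in 100 mM potassium phosphate, pH 7.4, with test compound at 5 μM final. Reaction started with 1 mM NADPH (final) and run at 37 °C in a shaking water bath for 0, 15 and 30 min. Stopped with an equal volume of ice-cold acetonitrile containing 0.6 μM labetalol as internal standard. Protein was spun out and the supernatant analysed by LC-MS/MS. Blank had no compound.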

Cytochrome P450 3A4 [2] = molecular target: T1, Cytochrome P450 3A4 (Homo sapiens, UniProt P08684); assay: Drug metabolism assessed as human recombinant CYP3A4-mediated formation of N-(6-ethoxy-5-(2-methoxyphenoxy)-2,2'-bipyrimidin-4-yl)-4-(1-hydroxy-2-methylpropan-2-yl)benzenesulfonamide at 5 uM in presence of NADPH after 30 mins by LC-MS/MS analysissss; type: ADME; details: recombinant enzyme, 0.5 h
T1 sequence (P08684 whole entry): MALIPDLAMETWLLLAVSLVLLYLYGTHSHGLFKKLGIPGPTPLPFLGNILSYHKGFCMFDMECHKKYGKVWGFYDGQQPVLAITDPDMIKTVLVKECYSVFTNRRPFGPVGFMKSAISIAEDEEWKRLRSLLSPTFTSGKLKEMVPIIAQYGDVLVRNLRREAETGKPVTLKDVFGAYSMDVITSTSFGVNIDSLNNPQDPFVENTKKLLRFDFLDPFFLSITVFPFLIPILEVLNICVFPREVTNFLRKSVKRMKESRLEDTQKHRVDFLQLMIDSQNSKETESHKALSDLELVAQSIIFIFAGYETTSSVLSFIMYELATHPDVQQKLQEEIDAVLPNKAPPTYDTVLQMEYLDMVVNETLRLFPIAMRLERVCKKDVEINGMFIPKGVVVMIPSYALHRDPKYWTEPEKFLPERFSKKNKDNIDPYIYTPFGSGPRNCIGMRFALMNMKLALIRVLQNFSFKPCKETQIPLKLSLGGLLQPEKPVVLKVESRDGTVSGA
Summary of the method: (§2)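 Substrate at 5 μM final in 100 mM potassium phosphate, pH 7.4, incubated with human liver microsomes or baculovirus-expressed recombinant CYP3A4, 2D6 or 2C9. Reaction started with 1 mM NADPH and run 0, 15 and 30 min at 37 °C. Stopped with ice-cold acetonitrile containing labetalol internal standard, then centrifuged. Supernatant analysed by LC-MS/MS on a C18 column at 40 °C. Blank was enzyme without substrate.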

Cytochrome P450 2C9 [3] = molecular target: T2, Cytochrome P450 2C9 (Homo sapiens, UniProt P11712); assay: Drug metabolism assessed as human recombinant CYP2C9-mediated metabolite formation by measuring parent compound remaining at 5 uM in presence of NADPH after 30 mins by LC-MS/MS analysis; type: ADME; details: recombinant enzyme, 0.5 h; summary of the method: as §2
T2 sequence (P11712 whole entry): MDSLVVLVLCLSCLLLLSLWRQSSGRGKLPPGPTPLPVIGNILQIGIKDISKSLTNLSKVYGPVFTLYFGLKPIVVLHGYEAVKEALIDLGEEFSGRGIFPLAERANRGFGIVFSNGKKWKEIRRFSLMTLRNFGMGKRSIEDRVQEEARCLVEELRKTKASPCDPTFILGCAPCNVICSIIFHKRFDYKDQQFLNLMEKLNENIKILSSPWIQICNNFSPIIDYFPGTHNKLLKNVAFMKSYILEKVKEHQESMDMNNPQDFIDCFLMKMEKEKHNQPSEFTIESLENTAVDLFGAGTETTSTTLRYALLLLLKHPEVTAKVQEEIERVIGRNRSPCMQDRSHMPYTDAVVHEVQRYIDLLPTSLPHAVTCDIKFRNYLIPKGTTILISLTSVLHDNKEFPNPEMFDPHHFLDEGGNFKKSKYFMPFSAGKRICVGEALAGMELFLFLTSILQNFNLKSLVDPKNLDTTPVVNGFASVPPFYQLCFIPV

Cytochrome P450 3A4 [4] = molecular target: T1, Cytochrome P450 3A4; assay: Drug metabolism assessed as human recombinant CYP3A4-mediated metabolite formation by measuring parent compound remaining at 5 uM in presence of NADPH after 30 mins by LC-MS/MS analysis; type: ADME; details: recombinant enzyme, 0.5 h; summary of the method: as §2
[5] = Metabolic stability in human liver microsomes assessed as parent compound remaining at 5 uM in presence of NADPH after 30 mins by LC-MS/MS analysis; type: ADME; details: read-out: Stability; summary of the method: as §1
Cytochrome P450 2D6 = Cytochrome P450 2D6 (Homo sapiens, UniProt P10635); assay: Drug metabolism assessed as human recombinant CYP2D6-mediated metabolite formation by measuring parent compound remaining at 5 uM in presence of NADPH after 30 mins by LC-MS/MS analysis; type: ADME; details: recombinant enzyme, 0.5 h; summary of the method: as §2
Sequence of Cytochrome P450 2D6 (P10635 whole entry): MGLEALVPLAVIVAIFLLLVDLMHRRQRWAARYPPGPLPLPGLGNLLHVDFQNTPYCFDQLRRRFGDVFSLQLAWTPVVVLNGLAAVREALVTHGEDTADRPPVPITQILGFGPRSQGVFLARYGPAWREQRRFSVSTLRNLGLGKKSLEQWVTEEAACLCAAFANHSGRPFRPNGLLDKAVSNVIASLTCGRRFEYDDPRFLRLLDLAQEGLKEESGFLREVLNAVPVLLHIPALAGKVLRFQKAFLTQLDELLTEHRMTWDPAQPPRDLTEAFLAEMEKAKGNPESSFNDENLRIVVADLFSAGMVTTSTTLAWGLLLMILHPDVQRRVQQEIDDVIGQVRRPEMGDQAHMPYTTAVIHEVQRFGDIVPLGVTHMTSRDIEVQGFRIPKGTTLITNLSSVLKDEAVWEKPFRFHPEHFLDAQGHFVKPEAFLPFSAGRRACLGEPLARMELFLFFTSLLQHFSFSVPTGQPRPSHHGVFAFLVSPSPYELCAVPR

[6] = Retention time of the compound; type: physicochemical
Cytochrome P450 2C9 [7] = molecular target: T2, Cytochrome P450 2C9; assay: Drug metabolism assessed as human recombinant CYP2C9-mediated formation of N-(6-ethoxy-5-(2-methoxyphenoxy)-2,2'-bipyrimidin-4-yl)-4-(1-hydroxy-2-methylpropan-2-yl)benzenesulfonamide at 5 uM in presence of NADPH after 30 mins by LC-MS/MS analysissss; type: ADME; details: recombinant enzyme, 0.5 h; summary of the method: as §2
Cytochrome P450 3A4 [8] = molecular target: T1, Cytochrome P450 3A4; assay: Drug level assessed as human recombinant CYP3A4-mediated compound formation treated with 4-(1,1,1,3,3,3-Hexafluoro-2-methoxypropan-2-yl)-N-(6-(2-hydroxyethoxy)-5-(2-methoxyphenoxy)-2,2'-bipyrimidin-4-yl)benzenesulfonamide at 5 uM in presence of NADPH after 30 mins by LC-MS/MS analysis; type: ADME; details: recombinant enzyme, 0.5 h; summary of the method: as §2
[9] = Drug level in human liver microsomes treated with 4-(1,1,1,3,3,3-Hexafluoro-2-methoxypropan-2-yl)-N-(6-(2-hydroxyethoxy)-5-(2-methoxyphenoxy)-2,2'-bipyrimidin-4-yl)benzenesulfonamide at 5 uM in presence of NADPH after 30 mins by LC-MS/MS analysis; type: ADME; details: 0.5 h; summary of the method: as §2
[10] = Drug level in human liver microsomes treated with 4-(1,1,1,3,3,3-Hexafluoro-2-hydroxypropan-2-yl)-N-(6-(2-hydroxyethoxy)-5-(2-methoxyphenoxy)-2,2'-bipyrimidin-4-yl)benzenesulfonamide at 5 uM in presence of NADPH after 30 mins by LC-MS/MS analysis; type: ADME; details: 0.5 h; summary of the method: as §2
Cytochrome P450 3A4 [11] = molecular target: T1, Cytochrome P450 3A4; assay: Drug level assessed as human recombinant CYP3A4-mediated compound formation treated with 4-(1,1,1,3,3,3-Hexafluoro-2-hydroxypropan-2-yl)-N-(6-(2-hydroxyethoxy)-5-(2-methoxyphenoxy)-2,2'-bipyrimidin-4-yl)benzenesulfonamide at 5 uM in presence of NADPH after 30 mins by LC-MS/MS analysis; type: ADME; details: recombinant enzyme, 0.5 h; summary of the method: as §2

Drug metabolism [1]: Metabolite_Detected | Drug metabolism (Cytochrome P450 3A4 [2]): Metabolite_Detected | Stability (Cytochrome P450 2C9 [3]): 99% | Stability (Cytochrome P450 3A4 [4]): 15% | remaining at 0.5 h, 5 µM [5]: 68.5% | Stability (Cytochrome P450 2D6): > 99% | Retention_time [6]: 5.96 min | Drug metabolism (Cytochrome P450 2C9 [7]): Metabolite_Detected
Compound: CCOc1nc(-c2ncccn2)nc(NS(=O)(=O)c2ccc(C(C)(C)C)cc2)c1Oc1ccccc1OC

Retention_time [6]: 5.52 min
Compound: CCOc1nc(-c2ncccn2)nc(NS(=O)(=O)c2ccc(C(C)(C)C)cc2)c1Oc1ccccc1O

Drug metabolism (Cytochrome P450 3A4 [8]): Metabolite_Detected | Drug metabolism [9]: Metabolite_Detected | Retention_time [6]: 5.14 min
Compound: COC(c1ccc(S(=O)(=O)Nc2nc(-c3ncccn3)nc(OCCO)c2Oc2ccccc2O)cc1)(C(F)(F)F)C(F)(F)F

Drug metabolism [10]: Metabolite_Detected | Drug metabolism (Cytochrome P450 3A4 [11]): Metabolite_Detected | Retention_time [6]: 4.39 min
Compound: O=S(=O)(Nc1nc(-c2ncccn2)nc(OCCO)c1Oc1ccccc1O)c1ccc(C(O)(C(F)(F)F)C(F)(F)F)cc1
